Measurements: ChEMBL document CHEMBL4266034, “LC-MS-Guided Isolation of Insulin-Secretion-Promoting Monoterpenoid Carbazole Alkaloids from Murraya microphylla” (J Nat Prod, 2018)

Legend:
[1] = Induction of insulin secretion in syrian hamster HIT-T15 cells at 40 uM after 1 hr by HTRF assay relative to control; type: functional, Mesocricetus auratus
Method in brief: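 HIT-T15 hamster pancreatic islet cells were exposed to test compounds at 40 μM, with gliclazide at 100 μM as the positive control. Insulin secretion is expressed relative to untreated control cells. The procedure follows an earlier report. Each experiment was performed three times, and significance was taken at p < 0.01.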

[2] = Cytotoxicity against syrian hamster HIT-T15 cells assessed as decrease in cell viability at 40 uM by MTT assay; type: cell-based, Mesocricetus auratus

Row | Compound | fold change (FC) [1] | Activity [2]
1 | COc1cc2c([nH]c3c4c(c(C)cc32)OC(C)(C)C=C4)c([C@@]2(C)CC[C@@]3(C(C)C)C[C@H]32)c1O | 1.9 - 3.1 | Non-Toxic
2 | CC1=C[C@@H](c2c(O)ccc3c2[nH]c2c4c(c(C)cc23)OC(C)(C)C=C4)[C@H](C(C)C)CC1 | 1.9 - 3.1 | Non-Toxic
3 | CC(C)=CCC[C@]1(C)C=Cc2c(c(C)cc3c2[nH]c2c([C@@]4(C)CC[C@@]5(C(C)C)C[C@H]54)c(O)ccc23)O1 | 1.9 - 3.1 | Non-Toxic
4 | COc1cc2c([nH]c3c4c(c(C)cc32)OC(C)(C)C=C4)c([C@]2(C)CC[C@@]3(C(C)C)C[C@H]32)c1O | 1.9 - 3.1 | Non-Toxic
5 | CC1=CCC(Oc2ccc3c(c2)[nH]c2c4c(c(C)cc23)OC(C)(C)C=C4)(C(C)C)CC1 (centres undefined) | 1.9 - 3.1 | Non-Toxic
6 | COc1cc2c(cc1OC(C)(C)[C@@H]1CC=C(C)CC1)[nH]c1c3c(c(C)cc12)OC(C)(C)C=C3 | 1.9 - 3.1 | Non-Toxic
7 | CC(C)=CCC[C@]1(C)C=Cc2c(c(C)cc3c2[nH]c2c([C@@H]4C=C(C)CC[C@H]4C(C)C)c(O)ccc23)O1 | 1.9 - 3.1 | Non-Toxic
8 | Cc1cc2c([nH]c3c([C@]4(C)CC[C@@]5(C(C)C)C[C@H]54)c(O)ccc32)c2c1OC(C)(C)C=C2 | 1.9 - 3.1 | Non-Toxic
9 | COc1cc2c([nH]c3c4c(c(C)cc32)OC(C)(C)C=C4)c([C@@H]2C=C(C)CC[C@H]2C(C)C)c1O | 1.9 - 3.1 | Non-Toxic
10 | Cc1cc2c([nH]c3c([C@@]4(C)CC[C@@]5(C(C)C)C[C@H]54)c(O)ccc32)c2c1OC(C)(C)C=C2 | 1.9 - 3.1 | Non-Toxic
11 | COc1cc2c(cc1OC1(C(C)C)CC=C(C)CC1)[nH]c1c3c(c(C)cc12)OC(C)(C)C=C3 (centres undefined) | 1.9 - 3.1 | Non-Toxic
12 | CC(C)=CCCC1(C)C=Cc2c(c(C)cc3c2[nH]c2cc(OC4(C(C)C)CC=C(C)CC4)ccc23)O1 (centres undefined) | 1.9 - 3.1 | Non-Toxic
